Measured values as given in ChEMBL document CHEMBL3593159, “Identification of 5-nitrofuran-2-amide derivatives that induce apoptosis in triple negative breast cancer cells by activating C/EBP-homologous protein expression” (Bioorg Med Chem, 2015).
Activity calls are given as the source filed them. No cut-off for these calls is given here.

Assays:
HCC1806 [1] = test: Cytotoxicity against human HCC1806 cells assessed as reduction in cell viability incubated for 3 days by cell-titer-Glo reagent based assay; assay type: functional; details: for IC50: HCC1806, 72 h
Outline: (§1)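 Viability by CellTiter-Glo (ATP read-out). Cells plated at 3 × 10³/well in 384-well format overnight, then exposed to compound over a range (0.125–20 µM for initial series) for 3 d in RPMI 1640 with 10% FBS at 37°C, 5% CO₂. IC₅₀ fitted from dose–response curve.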

HCC1143 = test: Cytotoxicity against human HCC1143 cells assessed as reduction in cell viability incubated for 3 days by cell-titer-Glo reagent based assay; assay type: functional; details: for IC50: HCC1143, 72 h; outline: as §1
HCC38 = test: Cytotoxicity against human HCC38 cells assessed as reduction in cell viability incubated for 3 days by cell-titer-Glo reagent based assay; assay type: functional; details: for IC50: HCC38, 72 h; outline: as §1
HCC1806 [2] = test: Induction of apoptosis in human HCC1806 cells assessed as increase in caspase-3 cleavage at 10 uM incubated for 8 and 24 hrs by Western blotting method; assay type: functional, cell-based
Outline: (§2)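 HCC-1806 cells (8 × 10⁵ per 60-mm dish) treated with 10 µM for the indicated times, lysed in buffer with EDTA and phosphatase inhibitors; 20 µg protein on 7% SDS-PAGE, PVDF transfer, primary then HRP secondary antibodies (1:3000). α-Tubulin loading control; representative of 3 experiments.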

HCC1806 [3] = test: Induction of apoptosis in human HCC1806 cells assessed as reduction in cell number at 10 uM incubated for 24 hrs by live-cell phase-contrast microscopy; assay type: functional, cell-based
Outline: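 Near-confluent HCC-1806 cultures treated with 10 µM compound or DMSO for 24 h, then imaged by live-cell phase-contrast microscopy at 10× magnification.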

HCC1806 [4] = test: Increase in CHOP mRNA expression in human HCC1806 cells incubated for 8 hrs by qRT-PCR method; assay type: functional, cell-based
Outline: (§3)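 HCC-1806 cells (4 × 10⁵/well, 6-well) treated at a series of concentrations for 8 h; total RNA by TRIzol, 2 µg reverse transcribed, CHOP mRNA by qRT-PCR. Means of 4 replicate wells, 3 experiments, t-test vs DMSO.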

HCC1806 [5] = test: Increase in CHOP mRNA expression in human HCC1806 cells at 10 uM by qRT-PCR method; assay type: functional, cell-based; details: TDE = time-dependent effect
Outline: (§4)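 HCC-1806 cells (4 × 10⁵/well) exposed to 10 µM over a time course; CHOP mRNA by qRT-PCR after TRIzol extraction and reverse transcription of 2 µg RNA. Means of 4 replicate wells, 3 experiments, t-test vs 0 h.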

HCC1806 [6] = test: Increase in CHOP mRNA expression in human HCC1806 cells incubated for 8 hrs by qRT-PCR method relative to control; assay type: functional; outline: as §3
HCC1806 [7] = test: Increase in CHOP mRNA expression in human HCC1806 cells at 10 uM by qRT-PCR method relative to control; assay type: functional; outline: as §4
HCC1806 [8] = test: Increase in CHOP protein expression in human HCC1806 cells at 10 uM incubated for 2 and 24 hrs by Western blotting method; assay type: functional, cell-based; details: in the assay text read “4 and 24 hrs” for “2 and 24 hrs”; outline: as §2
MCF7 = test: Cytotoxicity against human MCF7 cells assessed as reduction in cell viability incubated for 3 days by cell-titer-Glo reagent based assay; assay type: functional
Outline: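 HCC-1806 and MCF7 cells exposed to compound for 3 d, viability read by CellTiter-Glo kit; means of 4 replicate wells, representative of 3 independent experiments.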

HCC1806 [9] = test: Increase in ATF4 mRNA expression in human HCC1806 cells at 10 uM incubated for 2 to 8 hrs by qRT-PCR method; assay type: functional, cell-based
Outline: (§5)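 HCC-1806 cells treated with 10 µM over a time course; ATF4, GADD34 or Bim mRNA by qRT-PCR. Means of 4 replicate wells, representative of 3 experiments, Student's t-test vs DMSO-treated cells.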

HCC1806 [10] = test: Increase in ATF4 protein in human HCC1806 cells at 10 uM incubated for 2 to 8 hrs by Western blotting method; assay type: functional, cell-based; outline: as §2
HCC1806 [11] = test: Increase in eIF2alpha phosphorylation in human HCC1806 cells at 10 uM incubated for 1 to 24 hrs by Western blotting method; assay type: functional, cell-based; outline: as §2
HCC1806 [12] = test: Increase in GADD34 mRNA expression in human HCC1806 cells at 10 uM incubated for 2 to 24 hrs by qRT-PCR method; assay type: functional, cell-based; details: TDE = time-dependent effect; outline: as §5
HCC1806 [13] = test: Reduction in eIF2alpha phosphorylation in human HCC1806 cells at 10 uM incubated for 1 to 24 hrs by Western blotting method; assay type: functional, cell-based; outline: as §2
HCC1806 [14] = test: Reduction in ATF4 protein in human HCC1806 cells at 10 uM incubated for 2 to 8 hrs by Western blotting method; assay type: functional, cell-based; outline: as §2
HCC1806 [15] = test: Increase in XBP1 mRNA splicing in human HCC1806 cells at 10 uM incubated for 2 hrs by RT-PCR method (reference value: 11%); assay type: functional
Outline: (§6)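 HCC-1806 cells given 10 µM compound or tunicamycin 1 µg/mL over a time course; XBP1 RT-PCR products resolved on agarose gel, GAPDH internal control. Spliced fraction by densitometry as XBP1s/(XBP1s+XBP1u) × 100%; 3 experiments.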

HCC1806 [16] = test: Increase in XBP1 mRNA splicing in human HCC1806 cells at 10 uM incubated for 4 hrs by RT-PCR method (reference value: 11%); assay type: functional; outline: as §6
HCC1806 [17] = test: Increase in XBP1 mRNA splicing in human HCC1806 cells at 10 uM incubated for 8 hrs by RT-PCR method (reference value: 11%); assay type: functional; outline: as §6
HCC1806 [18] = test: Increase in XBP1 mRNA splicing in human HCC1806 cells at 10 uM incubated for 24 hrs by RT-PCR method (reference value: 11%); assay type: functional; outline: as §6
HEK-293T [19] = test: Increase in UPRE-mediated luciferase expression in HEK293T cells stably transfected with UPRE-luciferase gene at 10 uM incubated for 24 hrs by luciferase reporter gene assay relative to control; assay type: functional, Homo sapiens
Outline: (§7)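 HEK293T cells stably carrying CHOP-, ERSE- or UPRE-luciferase reporters plated 7 × 10³/well in 384-well plates, after 16 h given compound (10 µM), tunicamycin 1 µg/mL or DMSO for 24 h; luciferase by Bright-Glo. Means of 4 replicate wells, representative of 3 experiments.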

HEK-293T [20] = test: Increase in ERSE-mediated luciferase expression in HEK293T cells stably transfected with ERSE-luciferase gene at 10 uM incubated for 24 hrs by luciferase reporter gene assay; assay type: functional, cell-based; details: Homo sapiens; outline: as §7
HCC1806 [21] = test: Cytotoxicity against human HCC1806 cells assessed as reduction in cell viability at 5 uM incubated for 48 hrs in presence of control siRNA by cell-titer-Glo reagent based assay; assay type: functional
Outline: (§8)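 HCC-1806 cells in serum-free RPMI transfected with 20 nM CHOP or scrambled siRNA by lipofection; after 6 h medium replaced with 10% FBS RPMI and compound (5 µM) or DMSO added for 48 h in 96-well format. Viability by CellTiter-Glo; 3 independent experiments, Student's t-test vs DMSO.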

HCC1806 [22] = test: Cytotoxicity against human HCC1806 cells assessed as reduction in cell viability at 5 uM incubated for 48 hrs in presence of CHOP siRNA by cell-titer-Glo reagent based assay; assay type: functional; outline: as §8
HCC1806 [23] = test: Increase in CHOP mRNA expression in human HCC1806 cells at 5 uM in presence of control siRNA incubated for 48 hrs by qRT-PCR method; assay type: functional, cell-based
Outline: (§9)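 HCC-1806 cells transfected with CHOP or scrambled siRNA; 6 h later treated with 5 µM compound or DMSO for 48 h. CHOP mRNA by RT-PCR with GAPDH as internal control; 3 independent experiments.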

HCC1806 [24] = test: Increase in CHOP mRNA expression in human HCC1806 cells at 5 uM in presence of CHOP siRNA incubated for 48 hrs by qRT-PCR method; assay type: functional, cell-based; outline: as §9
HCC1806 [25] = test: Reduction in Bcl-2 protein expression in human HCC1806 cells at 10 uM incubated for 2 to 24 hrs by Western blotting method; assay type: functional, cell-based; outline: as §2
HCC1806 [26] = test: Increase in Bim mRNA expression in human HCC1806 cells at 10 uM by RT-PCR method; assay type: functional, cell-based; details: TDE = time-dependent effect; outline: as §5
HCC1806 [27] = test: Increase in cleaved caspase-4 protein expression in human HCC1806 cells at 10 uM incubated for 8 to 24 hrs by Western blotting method; assay type: functional, cell-based; outline: as §2
HEK-293T [28] = test: Increase in CHOP expression in HEK293T cells stably transfected with luciferase gene at 10 uM incubated for 24 hrs by luciferase reporter gene assay; assay type: functional, Homo sapiens; outline: as §7
HEK293 = test: Increase in CHOP mRNA expression in HEK293 cells at 10 uM incubated for 24 hrs by qRT-PCR method; assay type: functional, Homo sapiens
Outline: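 HEK293 cells given 10 µM compound or DMSO for 24 h; CHOP mRNA by qRT-PCR. Means of 3 replicate wells, 3 independent experiments, Student's t-test vs control.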

CC(C)Cc1ccccc1NC(=O)c1ccc([N+](=O)[O-])o1
IC50 (HCC1806 [1]): > 40 µM

CC1CCN(c2ccc(NC(=O)c3ccco3)cc2)CC1
IC50 (HCC1806 [1]): > 40 µM

O=C(Nc1ccc(N2CCCCC2)c(F)c1)c1ccco1
IC50 (HCC1806 [1]): > 40 µM

O=C(Nc1ccc(N2CCOCC2)cc1)c1ccc([N+](=O)[O-])o1
IC50 (HCC1806 [1]): 1.5 µM | IC50 (HCC1143): 2.3 µM | IC50 (HCC38): 3.1 µM

CCc1cc(I)ccc1NC(=O)c1ccc([N+](=O)[O-])o1
IC50 (HCC1806 [1]): 5.5 µM

CC1CCN(c2ccc(NC(=O)c3ccc([N+](=O)[O-])o3)cc2)CC1
Activity (HCC1806 [1]): Dose-dependent effect | IC50 (HCC1806 [1]): 2.8 µM | IC50 (HCC1143): 2.1 µM | IC50 (HCC38): 2.5 µM | Activity (HCC1806 [2]): Active | Activity (HCC1806 [3]): Active | Activity (HCC1806 [4]): Dose-dependent effect | Activity (HCC1806 [5]): tde | fold change (FC) (HCC1806 [6]): 9 | fold change (FC) (HCC1806 [7]): 9 | Activity (HCC1806 [8]): Active | Activity (MCF7): Dose-dependent effect | Activity (HCC1806 [9]): Active | Activity (HCC1806 [10]): Active | Activity (HCC1806 [11]): Active | Activity (HCC1806 [12]): tde | Activity (HCC1806 [13]): Active | Activity (HCC1806 [14]): Active | Activity (HCC1806 [15]): 19.6% | Activity (HCC1806 [16]): 16.4% | Activity (HCC1806 [17]): 14.2% | Activity (HCC1806 [18]): 15.3% | fold change (FC) (HEK-293T [19]): < 2 | Activity (HEK-293T [20]): inactive | Activity (HCC1806 [21]): Active | Activity (HCC1806 [22]): inactive | Activity (HCC1806 [23]): Active | Activity (HCC1806 [24]): Active | Activity (HCC1806 [25]): Active | Activity (HCC1806 [26]): tde | Activity (HCC1806 [27]): Active

O=C(Nc1ccc(N2CCOCC2)c(Cl)c1)c1ccc([N+](=O)[O-])o1
IC50 (HCC1806 [1]): 2.6 µM | IC50 (HCC1143): 2.5 µM | IC50 (HCC38): 2 µM

COc1ccc(Cl)cc1NC(=O)c1ccc([N+](=O)[O-])o1
IC50 (HCC1806 [1]): 7 µM

O=C(Nc1ccc(I)cc1)c1ccc([N+](=O)[O-])o1
fold change (FC) (HEK-293T [28]): 24 | fold change (FC) (HEK293): 30 | Activity (HCC1806 [1]): Dose-dependent effect | IC50 (HCC1806 [1]): 6.2 µM | Activity (HCC1143): Dose-dependent effect | IC50 (HCC1143): 9.5 µM | Activity (HCC38): Dose-dependent effect | IC50 (HCC38): 8.7 µM

O=C(Nc1cccc(OC(F)(F)F)c1)c1ccc([N+](=O)[O-])o1
IC50 (HCC1806 [1]): 19.6 µM
